Measurements taken from ChEMBL document CHEMBL3751842, “Novel triazolothiadiazines act as potent anticancer agents in liver cancer cells through Akt and ASK-1 proteins” (Bioorg Med Chem, 2016).
The source made the active and inactive calls. The calls are words filed in the database; no cut-off is given here.

Tests used:
Huh-7 = test: Induction of oxidative stress in human HuH7 cells assessed as ROS accumulation at 10 uM after 48 hrs by DCFH-DA staining based fluorescence microscopy; format: functional, cell-based
Outline: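 Cells in 6-well dishes were treated with 10 µM compound or DMSO for 48 h. They were washed in PBS and stained for 15 min at 37°C in the dark with DCFH-DA solution (1 mM DCFH-DA, 10 mM glucose, 10 mM HEPES in PBS). After three PBS washes, cells were viewed by fluorescence microscopy. Selenium-deficient serum-free medium culture served as the positive control.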

[1] = biological target: RAC-alpha serine/threonine-protein kinase (Homo sapiens) (UniProt P31749); test: Inhibition of Akt phosphorylation in human HuH7 cells after 24 to 48 hrs by Western blot analysis; format: cell-based; conditions: Huh-7
Outline: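 Cells were exposed to compound or DMSO control for 24 or 48 h. Lysates were loaded at […] protein per lane and immunoblotted with antibodies diluted 1:100 to 1:500 in 5% BSA-TBS-T. Targets were p-Akt (Ser473), Akt, p-GSK3-α/β (Ser21/9), GSK3-α/β, SAPK/JNK, p-SAPK/JNK (Thr183/Tyr185), PARP, p-β-catenin, β-catenin, cyclin D1, p-ASK1 (S83) and p-ASK1 (S966). Actin served as the loading control.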

[2] = Cytotoxicity against human SNU475 cells assessed as growth inhibition after 72 hrs by sulforhodamine B assay; format: functional, cell-based, SNU-475; conditions: Homo sapiens, SNU-475, 72 h; read-out: IC50
Outline: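 Cells were grown at 37°C, 5% CO2 in DMEM with 10% FBS. They were seeded at 1000–3000 cells/well, grown 24 h, then exposed to compound at 2.5–40 µM for 72 h. Cells were fixed in 10% TCA for 1 h at 4°C, stained with 0.4% SRB in 1% acetic acid for 10 min, and the dye solubilized in 10 mM Tris. Absorbance was read at 515 nm; runs were in triplicate; IC50 was calculated, with fits of R2 0.8–1 accepted.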

RAC-alpha serine/threonine-protein kinase (Homo sapiens), sequence (P31749 whole entry): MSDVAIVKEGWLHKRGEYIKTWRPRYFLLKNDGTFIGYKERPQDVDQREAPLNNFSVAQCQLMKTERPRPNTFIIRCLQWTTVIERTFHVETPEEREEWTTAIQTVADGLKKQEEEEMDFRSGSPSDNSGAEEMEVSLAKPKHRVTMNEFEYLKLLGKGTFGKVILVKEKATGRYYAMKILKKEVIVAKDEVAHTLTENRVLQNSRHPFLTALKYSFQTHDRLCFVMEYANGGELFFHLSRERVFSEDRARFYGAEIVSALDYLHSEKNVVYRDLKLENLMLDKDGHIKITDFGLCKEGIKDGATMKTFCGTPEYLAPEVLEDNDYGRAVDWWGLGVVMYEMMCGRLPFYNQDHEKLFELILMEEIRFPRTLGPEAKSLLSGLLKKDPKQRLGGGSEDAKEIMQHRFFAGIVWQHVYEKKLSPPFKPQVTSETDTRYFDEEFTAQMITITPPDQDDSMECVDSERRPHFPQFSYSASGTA

SMILES	Activity (Huh-7)	inhibition [1]	IC50 [2]
COc1ccc(C2=Nn3c(nnc3C(C)c3ccc(CC(C)C)cc3)SC2)cc1 (stereo unspecified)	Active	Active	8.5 µM
Cc1ccc(C2=Nn3c(nnc3C(C)c3ccc(CC(C)C)cc3)SC2)cc1 (stereo unspecified)	Active	Active	8.7 µM
